CIT2 TOR yeast: alters CIT2-GFP fluorescence in TOR pathway yeast screen | S. cerevisiae CIT2-GFP strain, flow cytometry, 3 h; 100 means same as DMSO wells | GFP response vs DMSO, % at 10 µM | 0.065% of 320,000 active | AID 2029;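 active = GFP response relative to DMSO above a set limit, near the screen mean plus 3 SD, cut at about 150% in these data; inconclusive = Fewer than 70 cells measured for a yeast strain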;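 also: ratio of well median GFP fluorescence to mean of DMSO wells on the plate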
RPL19A-GFP yeast: modulators of TOR pathway RPL19A-GFP in S. cerevisiae | S. cerevisiae RPL19A-GFP strain, flow cytometry, 3 h; hits give low values | percent response vs DMSO, % at 10 µM | 0.3% of 330,000 active | AID 2025;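 active = percent response vs DMSO below 50%; inconclusive = fewer than 70 events counted for the yeast strain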;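 also: median channel GFP fluorescence of the barcoded RPL19A-GFP strain; ratio of sample median GFP to plate DMSO average so 100% = DMSO; lower means less RPL19A-GFP as with rapamycin TOR inhibition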
MEP2-GFP yeast: yeast TOR pathway MEP2-GFP modulation; GFP response vs DMSO, % at 10 µM; S. cerevisiae MEP2-GFP strain, flow cytometry GFP, 3 h; 100% = DMSO control level; 0.51% of 330,000 active;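 active = GFP response versus DMSO above a set limit, roughly screen mean plus 3 SD, cut at about 180% in these data; inconclusive = fewer than 70 cells counted for a yeast strain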;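 also: median GFP fluorescence of the barcode-gated MEP2-GFP cells per well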
LAP4-GFP MLPCN: yeast TOR pathway LAP4-GFP modulation; GFP response vs DMSO, % at 10 µM; AID 2023; S. cerevisiae LAP4-GFP multiplex, flow cytometry GFP, 3 h; median GFP as percent of DMSO wells; 0.34% of 320,000 active;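 active = GFP response vs DMSO above a set limit, about the screen mean plus 3 SD, cut at about 150% in these data; inconclusive = under 70 cell events counted for the yeast strain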
T cell HTS: T cell immune modulators affecting CD8 T cell-vesicle binding. 2C CD8+ T cell-vesicle binding, flow cytometry; hits give low values. response (vesicle binding), % at 7 µM. 0.068% of 330,000 active. AID 2052;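 active = response, share of CD8 T cells binding vesicles, and their 90th percentile fluorescence all below set limits, cut at about 80% in these data, passing the limit was not always enough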;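 also: values below 100% mean blocked vesicle binding to the CD8+ T cells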
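Material: 2C TCR transgenic mouse naive CD8+ T cells, MACS-purified. Also added: QL9-charged Drosophila Ld/ICAM-1/B7-1 vesicles. Timing: binding 1.5 h at 37 °C. Measured by: high-throughput flow cytometry with anti-B7-1 and anti-CD8 staining. Read-out: percent CD8+ FL2 mean versus row control. Controls: Unloaded micro-vesicles (low), QL9 vesicles with 0.7% DMSO (high).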
AGP1-GFP MLPCN: yeast TOR pathway AGP1-GFP modulation; GFP response vs DMSO, % at 10 µM; 0.02% of 320,000 active; S. cerevisiae AGP1-GFP multiplex flow cytometry, 3 h; GFP as percent of DMSO wells; AID 2066;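 active = GFP response relative to DMSO above a set limit, near screen average plus 3 SD, cut at about 150% in these data; inconclusive = fewer than 70 cells counted for the yeast strain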;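 also: median GFP channel fluorescence of the gated AGP1 strain per well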
Active calls of the source: *; [ ] = remark or other dose. Compounds with a hit are over-represented: about 0.96% of the library has one in this group of screens.

`Cc1nn(Cc2c(Cl)cccc2Cl)c(C)c1C(=O)NCc1ccc(C)n1C` gave CIT2 TOR yeast inconclusive, RPL19A-GFP yeast 54, MEP2-GFP yeast 216*[may fluoresce violet], LAP4-GFP MLPCN 100 and T cell HTS 195.
COc1ccc(C(=O)Nc2c(N)nc[nH]c2=O)cc1 was read as RPL19A-GFP yeast 65, MEP2-GFP yeast 181* and T cell HTS 308.
`CCCCOc1ccc(N(CC(=O)NCCOC)C(=O)CCC(=O)Nc2ccccn2)cc1` gave CIT2 TOR yeast 95, RPL19A-GFP yeast 96, MEP2-GFP yeast 95, LAP4-GFP MLPCN 98, T cell HTS 334 and AGP1-GFP MLPCN 96.
For O=C(Nc1cccc(-c2ccc(F)cc2)c1)C1CCCN(Cc2cccnc2)C1 (configuration not stated) the results were CIT2 TOR yeast 95, RPL19A-GFP yeast 100, MEP2-GFP yeast 93, LAP4-GFP MLPCN 90, T cell HTS 347 and AGP1-GFP MLPCN 98.
Screening O=C(Nc1ccc(Br)cc1)C1C2C=CC3(O2)C1C(=O)N(CCN1CCOCC1)C3C(=O)NC1CCCCC1 (configuration not stated) returned CIT2 TOR yeast inconclusive, RPL19A-GFP yeast 57, MEP2-GFP yeast 438*[may fluoresce violet], LAP4-GFP MLPCN 88, T cell HTS 292 and AGP1-GFP MLPCN 25.
Screening Oc1c(C(c2ccccn2)N2CCCCC2)cc(Cl)c2cccnc12 (configuration not stated) returned CIT2 TOR yeast 96, RPL19A-GFP yeast 100, MEP2-GFP yeast 95, LAP4-GFP MLPCN 116, T cell HTS 259 and AGP1-GFP MLPCN 98.
Screening CCN(CC(=O)Nc1ccccc1C(F)(F)F)C(=O)C1CCC1 returned CIT2 TOR yeast 101, RPL19A-GFP yeast 99, MEP2-GFP yeast 102, LAP4-GFP MLPCN 103, T cell HTS 165 and AGP1-GFP MLPCN 106.
Screening O=C(NC1CCN(Cc2ccccc2)CC1)c1cn(-c2ccccc2)nc1-c1cccnc1 returned CIT2 TOR yeast 96, RPL19A-GFP yeast 102, MEP2-GFP yeast 102, LAP4-GFP MLPCN 111, T cell HTS 227 and AGP1-GFP MLPCN 109.
For COc1ccccc1C1c2ccc3ccccc3c2Oc2ncn(CCN(C)C)c(=N)c21 (configuration not stated) the results were CIT2 TOR yeast 94, RPL19A-GFP yeast 92, MEP2-GFP yeast 103, LAP4-GFP MLPCN 95, T cell HTS 388 and AGP1-GFP MLPCN 85.
CNc1cc(CSC)nc(SCc2ccc(Cl)cc2Cl)n1 was read as CIT2 TOR yeast 80, RPL19A-GFP yeast 92, MEP2-GFP yeast 98, LAP4-GFP MLPCN 164*, T cell HTS 298 and AGP1-GFP MLPCN 93.
`COC(=O)N/N=C/c1cc(C)n(-c2cccc3ccccc23)c1C` gave CIT2 TOR yeast inconclusive, RPL19A-GFP yeast 44*[may fluoresce violet], MEP2-GFP yeast 144, LAP4-GFP MLPCN 75, T cell HTS 199 and AGP1-GFP MLPCN 19.
Screening CN1C=CC=C/C1=C1\SC(=S)N(N)C1=O returned CIT2 TOR yeast inconclusive, RPL19A-GFP yeast 44*[may fluoresce violet], MEP2-GFP yeast 293*[may fluoresce violet], LAP4-GFP MLPCN 68, T cell HTS 342 and AGP1-GFP MLPCN inconclusive.
Screening COC(=O)NC1CCC(CC2CCC(NC(=O)OC)CC2)CC1 (configuration not stated) returned CIT2 TOR yeast 121, RPL19A-GFP yeast 98, MEP2-GFP yeast 698*, LAP4-GFP MLPCN 212*, T cell HTS 210 and AGP1-GFP MLPCN 99.
For COc1cccc(NC(=O)[C@@H]2CCCN2C(=O)[C@@H]2Cc3ccccc3CN2C(=O)OC(C)(C)C)c1 the results were CIT2 TOR yeast inconclusive, RPL19A-GFP yeast 19*[may fluoresce violet], MEP2-GFP yeast 159, LAP4-GFP MLPCN 78, T cell HTS 205 and AGP1-GFP MLPCN 16.
Screening COc1cc(C2CC(c3cccnc3)=NN2c2ccc(F)cc2)cc(OC)c1OC (configuration not stated) returned CIT2 TOR yeast 159*, RPL19A-GFP yeast 112, MEP2-GFP yeast 151, LAP4-GFP MLPCN 120, T cell HTS 733 and AGP1-GFP MLPCN 101.
For O=C(c1cc(-c2cccc(Cl)c2)on1)N1CCc2ccccc2C1 the results were CIT2 TOR yeast 166*, RPL19A-GFP yeast 105, MEP2-GFP yeast 99, LAP4-GFP MLPCN 89, T cell HTS 354 and AGP1-GFP MLPCN 68.
`C#CC[N+]1(CC#Cc2ccccc2)CCCCC1` gave CIT2 TOR yeast 91, RPL19A-GFP yeast 87, MEP2-GFP yeast 83, LAP4-GFP MLPCN 86, T cell HTS 350 and AGP1-GFP MLPCN 89.
For CN1CCN(S(=O)(=O)c2ccc(NC(=O)C3CCCCC3)cc2)CC1 the results were CIT2 TOR yeast 101, RPL19A-GFP yeast 97, MEP2-GFP yeast 102, LAP4-GFP MLPCN 100, T cell HTS 221 and AGP1-GFP MLPCN 99.
`N#Cc1c(N)nc2c(c1-c1ccncc1)CCCCC2` gave CIT2 TOR yeast inconclusive, RPL19A-GFP yeast 54, MEP2-GFP yeast 817*[may fluoresce violet], LAP4-GFP MLPCN 80, T cell HTS 262 and AGP1-GFP MLPCN inconclusive.
`Cc1cccn2c(=O)c3cc(C(=O)NCCc4ccccc4)c(=N)n(Cc4ccco4)c3nc12` gave CIT2 TOR yeast inconclusive, RPL19A-GFP yeast 53, MEP2-GFP yeast 400*[may fluoresce violet], LAP4-GFP MLPCN 80, T cell HTS 237 and AGP1-GFP MLPCN inconclusive.
Cc1ccc(NS(=O)(=O)c2ccc(CCC(=O)N3CCOCC3)cc2)cc1 was read as CIT2 TOR yeast 109, RPL19A-GFP yeast 60, MEP2-GFP yeast 181*, LAP4-GFP MLPCN 91, T cell HTS 360 and AGP1-GFP MLPCN 22.
For Cc1nnc(N=c2ssnc2Cl)o1 the results were CIT2 TOR yeast 81, RPL19A-GFP yeast 87, MEP2-GFP yeast 89, LAP4-GFP MLPCN 143, T cell HTS 420 and AGP1-GFP MLPCN 69.
Screening CCc1ccc(C2NC(=S)NC3=C2C(=O)N(c2ccccc2OC)C(c2ccc(CC)cc2)N3)cc1 (configuration not stated) returned CIT2 TOR yeast 94, RPL19A-GFP yeast 97, MEP2-GFP yeast 99, LAP4-GFP MLPCN 106 and T cell HTS 555.
Screening N=c1c(S(=O)(=O)c2ccc(Cl)cc2)cc2c(=O)n3ccccc3nc2n1CCN1CCOCC1 returned RPL19A-GFP yeast 91, MEP2-GFP yeast 86, LAP4-GFP MLPCN 92, T cell HTS 244 and AGP1-GFP MLPCN 85.
Screening O=C(CSc1cccc(C(F)(F)F)c1)Nc1ccc(N2CCOCC2)cc1 returned CIT2 TOR yeast 93, RPL19A-GFP yeast 104, MEP2-GFP yeast 102, LAP4-GFP MLPCN 91, T cell HTS 419 and AGP1-GFP MLPCN 93.
